ChEMBL document CHEMBL4359830, “Discovery and structure-activity relationship of novel diphenylthiazole derivatives as BTK inhibitor with potent activity against B cell lymphoma cell lines” (Eur J Med Chem, 2019)
The source made the active and inactive calls. The rule behind the calls is not given here.

Assays:
Ramos [1] = assay: Induction of apoptosis in human Ramos cells assessed as viable cells at 0.1 uM measured after 15 mins by Annexin-V-APC staining-based flow cytometric analysis (reference value: 96.5 %); assay type: functional; settings: 0.25 h, read-out: Activity
Ramos [2] = assay: Antiproliferative activity against human Ramos cells at 40 uM measured after 72 hrs by CCK-8 assay relative to control; assay type: functional; settings: Homo sapiens, Ramos, 72 h
In short: (§1)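 Ramos or Raji cells in RPMI-1640 with 10% FBS and 1% penicillin-streptomycin at 37 °C, 5% CO2. Seeded at 2000–3000 cells/well one day before compound addition. Exposure 72 h, then CCK-8 with absorbance at 450 nm. […] Single-point inhibition at 40 µM reported as mean ± standard deviation.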

Ramos [3] = assay: Antiproliferative activity against human Ramos cells measured after 72 hrs by CCK-8 assay; assay type: functional, cell-based; in short: as §1
Raji [4] = assay: Antiproliferative activity against human Raji cells at 40 uM measured after 72 hrs by CCK-8 assay relative to control; assay type: functional; settings: Homo sapiens, Raji, 72 h; in short: as §1
Raji [5] = assay: Antiproliferative activity against human Raji cells measured after 72 hrs by CCK-8 assay; assay type: functional, cell-based; in short: as §1
Ramos [6] = assay: Induction of apoptosis in human Ramos cells assessed as late apoptotic cells at 0.1 uM measured after 15 mins by Annexin-V-APC staining-based flow cytometric analysis (reference value: 1.85 %); assay type: functional
Ramos [7] = assay: Induction of apoptosis in human Ramos cells assessed as viable cells at 1 uM measured after 15 mins by Annexin-V-APC staining-based flow cytometric analysis (reference value: 96.5 %); assay type: functional; settings: 0.25 h, read-out: Activity
Ramos [8] = assay: Induction of apoptosis in human Ramos cells assessed as early apoptotic cells at 1 uM measured after 15 mins by Annexin-V-APC staining-based flow cytometric analysis (reference value: 0.14 %); assay type: functional
Ramos [9] = assay: Induction of apoptosis in human Ramos cells assessed as late apoptotic cells at 1 uM measured after 15 mins by Annexin-V-APC staining-based flow cytometric analysis (reference value: 1.85 %); assay type: functional
Ramos [10] = assay: Induction of apoptosis in human Ramos cells assessed as necrotic cells at 1 uM measured after 15 mins by Annexin-V-APC staining-based flow cytometric analysis (reference value: 1.50 %); assay type: functional
Ramos [11] = assay: Induction of apoptosis in human Ramos cells assessed as viable cells at 3 uM measured after 15 mins by Annexin-V-APC staining-based flow cytometric analysis (reference value: 96.5 %); assay type: functional; settings: 0.25 h, read-out: Activity
Ramos [12] = assay: Induction of apoptosis in human Ramos cells assessed as late apoptotic cells at 3 uM measured after 15 mins by Annexin-V-APC staining-based flow cytometric analysis (reference value: 1.85 %); assay type: functional
Ramos [13] = assay: Induction of apoptosis in human Ramos cells assessed as necrotic cells at 3 uM measured after 15 mins by Annexin-V-APC staining-based flow cytometric analysis (reference value: 1.50 %); assay type: functional
Ramos [14] = assay: Induction of apoptosis in human Ramos cells assessed as viable cells at 5 uM measured after 15 mins by Annexin-V-APC staining-based flow cytometric analysis (reference value: 96.5 %); assay type: functional; settings: Homo sapiens, Ramos, 0.25 h; read-out: Activity
Ramos [15] = assay: Induction of apoptosis in human Ramos cells assessed as late apoptotic cells at 5 uM measured after 15 mins by Annexin-V-APC staining-based flow cytometric analysis (reference value: 1.85 %); assay type: functional
Ramos [16] = assay: Induction of apoptosis in human Ramos cells assessed as necrotic cells at 5 uM measured after 15 mins by Annexin-V-APC staining-based flow cytometric analysis (reference value: 1.50 %); assay type: functional
Raji [17] = assay: Induction of apoptosis in human Raji cells assessed as late apoptotic cells at 0.1 uM measured after 15 mins by Annexin-V-APC staining-based flow cytometric analysis (reference value: 0.57 %); assay type: functional
Raji [18] = assay: Induction of apoptosis in human Raji cells assessed as viable cells at 1 uM measured after 15 mins by Annexin-V-APC staining-based flow cytometric analysis (reference value: 97.5 %); assay type: functional; settings: 0.25 h, read-out: Activity
Raji [19] = assay: Induction of apoptosis in human Raji cells assessed as late apoptotic cells at 1 uM measured after 15 mins by Annexin-V-APC staining-based flow cytometric analysis (reference value: 0.57 %); assay type: functional
Raji [20] = assay: Induction of apoptosis in human Raji cells assessed as necrotic cells at 1 uM measured after 15 mins by Annexin-V-APC staining-based flow cytometric analysis (reference value: 1.87 %); assay type: functional
Raji [21] = assay: Induction of apoptosis in human Raji cells assessed as late apoptotic cells at 3 uM measured after 15 mins by Annexin-V-APC staining-based flow cytometric analysis (reference value: 0.57 %); assay type: functional
Raji [22] = assay: Induction of apoptosis in human Raji cells assessed as necrotic cells at 3 uM measured after 15 mins by Annexin-V-APC staining-based flow cytometric analysis (reference value: 1.87 %); assay type: functional
Raji [23] = assay: Induction of apoptosis in human Raji cells assessed as late apoptotic cells at 5 uM measured after 15 mins by Annexin-V-APC staining-based flow cytometric analysis (reference value: 0.57 %); assay type: functional
Raji [24] = assay: Induction of apoptosis in human Raji cells assessed as necrotic cells at 5 uM measured after 15 mins by Annexin-V-APC staining-based flow cytometric analysis (reference value: 1.87 %); assay type: functional
Ramos [25] = assay: Cell cycle arrest in human Ramos cells assessed as accumulation at S phase at 1 uM measured after 48 hrs by propidium iodide/RNase staining based flow cytometric analysis (reference value: 56.35 %); assay type: functional
Ramos [26] = assay: Cell cycle arrest in human Ramos cells assessed as accumulation at S phase at 5 uM measured after 48 hrs by propidium iodide/RNase staining based flow cytometric analysis (reference value: 56.35 %); assay type: functional
Raji [27] = assay: Cell cycle arrest in human Raji cells assessed as accumulation at G0/G1 phase at 0.1 uM measured after 48 hrs by propidium iodide/RNase staining based flow cytometric analysis (reference value: 48.68 %); assay type: functional
Raji [28] = assay: Cell cycle arrest in human Raji cells assessed as accumulation at G2/M phase at 1 uM measured after 48 hrs by propidium iodide/RNase staining based flow cytometric analysis (reference value: 18.14 %); assay type: functional
Raji [29] = assay: Cell cycle arrest in human Raji cells assessed as accumulation at S phase at 5 uM measured after 48 hrs by propidium iodide/RNase staining based flow cytometric analysis (reference value: 33.18 %); assay type: functional
Raji [30] = assay: Cell cycle arrest in human Raji cells assessed as accumulation at G2/M phase at 5 uM measured after 48 hrs by propidium iodide/RNase staining based flow cytometric analysis (reference value: 18.14 %); assay type: functional
[31] = molecular target: T1, Tyrosine-protein kinase BTK (Homo sapiens, UniProt Q06187); assay: Inhibition of BTK in anti-IgM-stimulated human Raji cells assessed as decrease in auto-phosphorylation at Y223 residue at 5 uM after 48 hrs by Western blot analysis; assay type: cell-based
T1 sequence (Q06187 whole entry): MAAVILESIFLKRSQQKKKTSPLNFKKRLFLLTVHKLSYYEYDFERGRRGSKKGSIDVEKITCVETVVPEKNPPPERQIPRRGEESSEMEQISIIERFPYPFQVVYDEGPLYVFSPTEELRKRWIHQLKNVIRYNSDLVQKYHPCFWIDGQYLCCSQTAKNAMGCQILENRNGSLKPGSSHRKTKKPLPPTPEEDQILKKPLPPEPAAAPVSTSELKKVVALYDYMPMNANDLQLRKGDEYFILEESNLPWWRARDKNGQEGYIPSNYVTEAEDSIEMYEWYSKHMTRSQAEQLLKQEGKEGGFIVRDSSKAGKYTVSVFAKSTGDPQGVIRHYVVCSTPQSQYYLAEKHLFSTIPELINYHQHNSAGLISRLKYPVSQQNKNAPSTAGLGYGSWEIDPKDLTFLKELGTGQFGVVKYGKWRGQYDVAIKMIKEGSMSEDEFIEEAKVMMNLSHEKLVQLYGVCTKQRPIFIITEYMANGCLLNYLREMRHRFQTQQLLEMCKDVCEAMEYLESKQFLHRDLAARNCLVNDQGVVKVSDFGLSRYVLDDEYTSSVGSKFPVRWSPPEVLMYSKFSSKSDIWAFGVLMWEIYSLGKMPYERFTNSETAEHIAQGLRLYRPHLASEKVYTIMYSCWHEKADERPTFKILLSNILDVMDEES
In short: (§2)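 Cells were stimulated with anti-IgM and exposed to serial dilutions for 48 h. Lysis was in 2× Laemmli buffer with 2.5% β-mercaptoethanol at 4 °C for 15 min, then boiling for 5 min. Proteins were separated on 10% SDS-PAGE and moved to nitrocellulose. Blots were probed overnight (12–18 h, 4 °C) with phospho-BTK Tyr223, phospho-PLCγ2 Tyr1217 and β-actin antibodies (1:1000), then anti-rabbit HRP, with chemiluminescent detection.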

[32] = molecular target: T1, Tyrosine-protein kinase BTK; assay: Inhibition of BTK in anti-IgM-stimulated human Raji cells assessed as decrease in auto-phosphorylation at Y223 residue after 48 hrs by Western blot analysis; assay type: cell-based; in short: as §2

Molecule `CN1CCN(c2ccc(Nc3nc(-c4cccc(NC(=O)c5ccc(F)c(Cl)c5)c4)sc3C(N)=O)cc2)CC1` has a viability at 0.1 µM (Ramos [1]) of 96.4%, an inhibition at 40 µM (Ramos [2]) of 97.5% and an IC50 (Ramos [3]) of 4.83 µM. It also gave an inhibition at 40 µM (Raji [4]) of 94.4%, an IC50 (Raji [5]) of 6.23 µM and an Activity (Ramos [6]) of 1.88%. For the same molecule, the viability at 1 µM (Ramos [7]) was 95.7%, the Activity (Ramos [8]) was 0.051% and the Activity (Ramos [9]) was 2.23%. It also gave an Activity (Ramos [10]) of 2.04%, a viability at 3 µM (Ramos [11]) of 87.3% and an Activity (Ramos [12]) of 6.43%. For the same molecule, the Activity (Ramos [13]) was 6.17%, the viability at 5 µM (Ramos [14]) was 1.55% and the Activity (Ramos [15]) was 72.4%. For the same molecule, the Activity (Ramos [16]) was 25.7%, the Activity (Raji [17]) was 0.44% and the viability at 1 µM (Raji [18]) was 97.6%. It also gave an Activity (Raji [19]) of 0.53%, an Activity (Raji [20]) of 1.88% and an Activity (Raji [21]) of 1.52%. The Activity (Raji [22]) was 2.91%, the Activity (Raji [23]) was 67.7% and the Activity (Raji [24]) was 32%. The Activity (Ramos [25]) was 33.13%, the Activity (Ramos [26]) was 14.14% and the Activity (Raji [27]) was 47.04%. The Activity (Raji [28]) was 24.53%, the Activity (Raji [29]) was 1.26% and the Activity (Raji [30]) was 16.19%. The inhibition [31] was “Active” and the inhibition [32] was “Dose-dependent effect”.
